Results: ChEMBL document CHEMBL1821600, “Synthesis and antiviral evaluation of α-L-2'-deoxythreofuranosyl nucleosides” (Eur J Med Chem, 2011)
The source made the active and inactive calls. The rule behind the calls is not given here.

Assays:
[1] = test system: Respiratory syncytial virus; experiment: Antiviral activity against Respiratory syncytial virus infected in HeLa cells assessed as inhibition of virus-induced cytopathicity upto 200 uM administered after 1 hr virus adsorption period; type: functional, organism-based
How it was run: (§1)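 Confluent cell monolayers (HEL for HSV-1 and HSV-2; Vero for parainfluenza-3, reovirus-1, Sindbis and Punta Toro; HeLa for Coxsackie B4 and RSV) in 96-well plates were inoculated with 100 CCID50 of virus. After 1 h adsorption, unbound virus was removed. Cells were then kept with compound at 200, 40, 8… μM. Cytopathicity was scored once untreated infected controls reached full CPE.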

[2] = Cytotoxicity against CRFK cells at 100 ug/ml; type: cell-based, Felis catus; conditions: cat
Vero = experiment: Cytotoxicity against african green monkey Vero cells at 100 ug/ml; type: cell-based; conditions: chlorocebus sabaeus
[3] = target: Thymidine kinase, cytosolic (Homo sapiens, UniProt P04183); experiment: Inhibition of human recombinant cytosolic TK1 assessed as inhibition of [methyl-3H]dThd phosphorylation after 30 mins by scintillation counting
Chain of Thymidine kinase, cytosolic (P04183 whole entry): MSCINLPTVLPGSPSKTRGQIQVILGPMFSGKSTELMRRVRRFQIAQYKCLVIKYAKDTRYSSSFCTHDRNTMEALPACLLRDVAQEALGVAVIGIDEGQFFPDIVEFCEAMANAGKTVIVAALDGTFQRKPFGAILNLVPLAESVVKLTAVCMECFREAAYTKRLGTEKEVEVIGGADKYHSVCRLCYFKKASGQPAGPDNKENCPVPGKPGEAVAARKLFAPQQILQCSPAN
How it was run: (§2)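 Recombinant enzyme (TK-1, TK-2, HSV-1 TK, VZV TK or Drosophila dNK) was used in 50 mM Tris/HCl pH 8.0 with 2.5 mM MgCl2, 10 mM DTT, 0.5 mM CHAPS, 3 mg/mL BSA, 2.5 mM ATP and 1 µM [methyl-3H]dThd. Compound was added as 5-fold dilutions, and reactions ran 30 min at 37 °C, still linear. Mixtures were spotted on DE-81 disks, washed in ammonium formate, water and ethanol, then scintillation counted. IC50 was determined.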

Human betaherpesvirus 5 = experiment: Antiviral activity against Human cytomegalovirus infected in human HEL cells assessed as inhibition of virus-induced cytopathicity upto 200 uM administered after 1 hr virus adsorption period; type: functional, organism-based
Deoxynucleoside kinase = target: T1, Deoxynucleoside kinase (Drosophila melanogaster, UniProt Q9XZT6); experiment: Inhibition of Drosophila melanogaster deoxynucleoside kinase assessed as inhibition of [methyl-3H]dThd phosphorylation after 30 mins by scintillation counting; how it was run: as §2
T1 sequence (Q9XZT6 whole entry): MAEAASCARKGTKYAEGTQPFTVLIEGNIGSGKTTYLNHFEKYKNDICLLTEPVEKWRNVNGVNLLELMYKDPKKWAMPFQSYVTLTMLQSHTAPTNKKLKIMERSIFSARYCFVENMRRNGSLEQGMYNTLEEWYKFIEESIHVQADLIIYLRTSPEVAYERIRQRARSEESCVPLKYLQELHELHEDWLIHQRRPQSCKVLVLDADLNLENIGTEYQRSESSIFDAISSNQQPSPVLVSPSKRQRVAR

[4] = test system: Mammalian orthoreovirus 1; experiment: Antiviral activity against Reovirus 1 infected in Vero cells assessed as inhibition of virus-induced cytopathicity upto 200 uM administered after 1 hr virus adsorption period; type: functional, organism-based; how it was run: as §1
[5] = Inhibition of varicella zoster virus thymidine kinase assessed as inhibition of [methyl-3H]dThd phosphorylation after 30 mins by scintillation counting; design: species or system Human alphaherpesvirus 3; how it was run: as §2
Punta Toro virus = experiment: Antiviral activity against Punta Toro virus infected in Vero cells assessed as inhibition of virus-induced cytopathicity upto 200 uM administered after 1 hr virus adsorption period; type: functional, organism-based; how it was run: as §1
HEL = experiment: Cytotoxicity against human HEL cells at 100 ug/ml; type: cell-based
Influenza A virus [6] = experiment: Antiviral activity against influenza A virus H1N1 infected in MDCK cells assessed as inhibition of virus-induced cytopathicity upto 200 uM administered after 1 hr virus adsorption period; type: functional, organism-based
[7] = test system: Human immunodeficiency virus 1; experiment: Antiviral activity against Human immunodeficiency virus 1 3B infected in human CEM cells assessed as inhibition of virus-induced giant cell formation after 4 days by microscopic method; type: functional, organism-based; conditions: CCRF-CEM, 96 h
How it was run: (§3)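 CEM cells (~3×10^5 cells/cm³) were infected with 100 CCID50/mL of HIV-1(IIIB) or HIV-2(ROD) and seeded into wells containing serial compound dilutions. After 4 days at 37 °C, giant (syncytium) cell formation was scored microscopically.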

Feline coronavirus = experiment: Antiviral activity against Feline coronavirus infected in CRFK cells assessed as inhibition of virus-induced cytopathicity upto 200 uM administered after 1 hr virus adsorption period; type: functional, organism-based
Human respirovirus 3 = experiment: Antiviral activity against Parainfluenza virus 3 infected in Vero cells assessed as inhibition of virus-induced cytopathicity upto 200 uM administered after 1 hr virus adsorption period; type: functional, organism-based; how it was run: as §1
Human alphaherpesvirus 2 = experiment: Antiviral activity against Herpes simplex virus type 2 infected in HEL cells assessed as inhibition of virus-induced cytopathicity upto 200 uM administered after 1 hr virus adsorption period; type: functional, organism-based; how it was run: as §1
Vaccinia virus = experiment: Antiviral activity against Vaccinia virus infected in HEL cells assessed as inhibition of virus-induced cytopathicity upto 200 uM administered after 1 hr virus adsorption period; type: functional, organism-based; conditions: Orthopoxvirus vaccinia
[8] = Inhibition of Herpes simplex virus type 1 thymidine kinase assessed as inhibition of [methyl-3H]dThd phosphorylation after 30 mins by scintillation counting; design: species or system Human alphaherpesvirus 1; how it was run: as §2
Human alphaherpesvirus 1 = experiment: Antiviral activity against Herpes simplex virus type 1 infected in HEL cells assessed as inhibition of virus-induced cytopathicity upto 200 uM administered after 1 hr virus adsorption period; type: functional, organism-based; how it was run: as §1
[9] = test system: Vesicular stomatitis virus; experiment: Antiviral activity against Vesicular stomatitis virus infected in HEL cells assessed as inhibition of virus-induced cytopathicity upto 200 uM administered after 1 hr virus adsorption period; type: functional, organism-based
Influenza B virus = experiment: Antiviral activity against influenza B virus infected in MDCK cells assessed as inhibition of virus-induced cytopathicity upto 200 uM administered after 1 hr virus adsorption period; type: functional, organism-based
HeLa = experiment: Cytotoxicity against human HeLa cells at 100 ug/ml; type: cell-based
[10] = test system: Human immunodeficiency virus 2; experiment: Antiviral activity against Human immunodeficiency virus type 2 ROD infected in human CEM cells assessed as inhibition of virus-induced giant cell formation after 4 days by microscopic method; type: functional, organism-based; conditions: Human immunodeficiency virus 2, ISOLATE ROD, CCRF-CEM, 96 h; how it was run: as §3
Coxsackievirus B4 = experiment: Antiviral activity against Coxsackievirus B4 infected in HeLa cells assessed as inhibition of virus-induced cytopathicity upto 200 uM administered after 1 hr virus adsorption period; type: functional, organism-based; how it was run: as §1
MDCK = experiment: Cytotoxicity against MDCK cells at 100 ug/ml; type: cell-based, Canis lupus familiaris; conditions: dog
Sindbis virus = experiment: Antiviral activity against Sindbis virus infected in Vero cells assessed as inhibition of virus-induced cytopathicity upto 200 uM administered after 1 hr virus adsorption period; type: functional, organism-based; how it was run: as §1
Influenza A virus [11] = experiment: Antiviral activity against Influenza A virus H3N2 infected in MDCK cells assessed as inhibition of virus-induced cytopathicity upto 200 uM administered after 1 hr virus adsorption period; type: functional, organism-based
[12] = target: T2, Thymidine kinase 2, mitochondrial (Homo sapiens, UniProt O00142); experiment: Inhibition of human mitochondrial TK2 assessed as inhibition of [methyl-3H]dThd phosphorylation after 30 mins by scintillation counting; how it was run: as §2
T2 sequence (O00142 whole entry): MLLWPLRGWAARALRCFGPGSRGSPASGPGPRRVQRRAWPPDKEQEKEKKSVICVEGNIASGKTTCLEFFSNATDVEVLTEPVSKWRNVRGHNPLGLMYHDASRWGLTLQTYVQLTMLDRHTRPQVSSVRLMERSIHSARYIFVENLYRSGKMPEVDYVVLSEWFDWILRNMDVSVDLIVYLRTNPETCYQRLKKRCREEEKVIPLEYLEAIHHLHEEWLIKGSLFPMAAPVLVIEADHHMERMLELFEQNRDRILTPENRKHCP

Human alphaherpesvirus 3 = experiment: Antiviral activity against Varicella Zoster Virus infected in human HEL cells assessed as inhibition of virus-induced cytopathicity upto 200 uM administered after 1 hr virus adsorption period; type: functional, organism-based
CCRF-CEM = experiment: Cytotoxicity against human CEM cells at 100 ug/ml; type: cell-based

SMILES | inhibition [1] | Activity [2] | Activity (Vero) | inhibition (Human betaherpesvirus 5) | inhibition [4] | inhibition (Punta Toro virus) | Activity (HEL) | inhibition (Influenza A virus [6]) | EC50 [7] | inhibition (Feline coronavirus) | inhibition (Human respirovirus 3) | inhibition (Human alphaherpesvirus 2) | inhibition (Vaccinia virus) | inhibition (Human alphaherpesvirus 1) | inhibition [9] | inhibition (Influenza B virus) | Activity (HeLa) | EC50 [10] | inhibition (Coxsackievirus B4) | Activity (MDCK) | further results
Nc1ncnc2c1ncn2[C@H]1C[C@@H](O)CO1 | inactive | Non-toxic | Non-toxic | inactive | inactive | inactive | Non-toxic | inactive | > 100 µg/mL | inactive | inactive | inactive | inactive | inactive | inactive | inactive | Non-toxic | > 100 µg/mL | inactive | Non-toxic | IC50 [3]: > 904 µM; IC50 (Deoxynucleoside kinase): > 904 µM; IC50 [5]: > 200 µg/mL; IC50 [8]: > 200 µg/mL; inhibition (Sindbis virus): inactive; inhibition (Influenza A virus [11]): inactive; IC50 [12]: > 904 µM; inhibition (Human alphaherpesvirus 3): inactive; Activity (CCRF-CEM): Non-toxic
CC(=O)Nc1ccn([C@H]2C[C@@H](O)CO2)c(=O)n1 | inactive | Non-toxic | Non-toxic | inactive | inactive | inactive | Non-toxic | inactive | > 100 µg/mL | inactive | inactive | inactive | inactive | inactive | inactive | inactive | Non-toxic | > 100 µg/mL | inactive | Non-toxic | inhibition (Sindbis virus): inactive; inhibition (Influenza A virus [11]): inactive; inhibition (Human alphaherpesvirus 3): inactive; Activity (CCRF-CEM): Non-toxic
O=c1ccn([C@H]2C[C@@H](O)CO2)c(=O)[nH]1 | inactive | Non-toxic | Non-toxic | inactive | inactive | inactive | Non-toxic | inactive | > 100 µg/mL | inactive | inactive | inactive | inactive | inactive | inactive | inactive | Non-toxic | > 100 µg/mL | inactive | Non-toxic | IC50 (Deoxynucleoside kinase): > 1010 µM; IC50 [5]: > 200 µg/mL; IC50 [8]: > 200 µg/mL; inhibition (Sindbis virus): inactive; inhibition (Influenza A virus [11]): inactive; IC50 [12]: 303 µM; inhibition (Human alphaherpesvirus 3): inactive; Activity (CCRF-CEM): Non-toxic
